pKd: −log10 of the molar value. “Also recorded” adds a separate entry of the source.
What was measured:
[1] = tested on: OSBP localization in HCT-116 cells; assay: immunofluorescence imaging of endogenous OSBP localization; type: cell-based; settings: for OSBP cellular localization: 24 h, OSW-1 1 nM, 25-OHC, ITZ, TTP, THEV 10,000 nM, Golgi marker TGN46; for OSBP cellular localization on co-administration with OSW-1: 24 h, 10,000 nM compound with 1 nM OSW-1
OSBP levels in cells = settings: cited from earlier work
human OSBP [2] = target: T1, human OSBP (Homo sapiens, UniProt P22059); assay: 96-well [3H]-25-OHC competitive binding assay, OSBP; settings: compound at 10,000 nM; 20 nM 3H-25-OHC
T1 sequence (P22059 1-807): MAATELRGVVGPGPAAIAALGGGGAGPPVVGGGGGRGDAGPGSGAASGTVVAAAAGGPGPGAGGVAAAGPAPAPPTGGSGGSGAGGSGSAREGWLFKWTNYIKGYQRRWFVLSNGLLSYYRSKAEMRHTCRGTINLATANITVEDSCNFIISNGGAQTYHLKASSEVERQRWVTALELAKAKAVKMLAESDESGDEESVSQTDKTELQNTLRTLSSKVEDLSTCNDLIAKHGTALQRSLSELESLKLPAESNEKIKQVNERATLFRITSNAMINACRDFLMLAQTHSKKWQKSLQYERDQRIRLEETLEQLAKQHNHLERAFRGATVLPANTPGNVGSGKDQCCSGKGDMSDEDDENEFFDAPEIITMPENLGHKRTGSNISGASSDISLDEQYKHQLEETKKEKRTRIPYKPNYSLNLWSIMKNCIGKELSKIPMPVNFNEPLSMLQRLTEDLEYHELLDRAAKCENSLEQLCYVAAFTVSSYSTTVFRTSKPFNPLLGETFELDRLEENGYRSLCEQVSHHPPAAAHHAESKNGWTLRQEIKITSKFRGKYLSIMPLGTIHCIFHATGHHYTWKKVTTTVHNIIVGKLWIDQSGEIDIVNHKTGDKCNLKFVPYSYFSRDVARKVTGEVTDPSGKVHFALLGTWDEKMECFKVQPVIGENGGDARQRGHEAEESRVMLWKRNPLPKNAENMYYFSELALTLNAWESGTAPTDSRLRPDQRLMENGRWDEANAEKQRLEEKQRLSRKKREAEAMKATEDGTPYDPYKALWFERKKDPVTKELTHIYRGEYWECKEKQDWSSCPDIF

human ORP4 [3] = target: T2, human ORP4 (Homo sapiens, UniProt Q969R2); assay: 96-well [3H]-25-OHC competitive binding assay, ORP4; settings: compound at 10,000 nM; 20 nM 3H-25-OHC
T2 sequence (Q969R2 1-916): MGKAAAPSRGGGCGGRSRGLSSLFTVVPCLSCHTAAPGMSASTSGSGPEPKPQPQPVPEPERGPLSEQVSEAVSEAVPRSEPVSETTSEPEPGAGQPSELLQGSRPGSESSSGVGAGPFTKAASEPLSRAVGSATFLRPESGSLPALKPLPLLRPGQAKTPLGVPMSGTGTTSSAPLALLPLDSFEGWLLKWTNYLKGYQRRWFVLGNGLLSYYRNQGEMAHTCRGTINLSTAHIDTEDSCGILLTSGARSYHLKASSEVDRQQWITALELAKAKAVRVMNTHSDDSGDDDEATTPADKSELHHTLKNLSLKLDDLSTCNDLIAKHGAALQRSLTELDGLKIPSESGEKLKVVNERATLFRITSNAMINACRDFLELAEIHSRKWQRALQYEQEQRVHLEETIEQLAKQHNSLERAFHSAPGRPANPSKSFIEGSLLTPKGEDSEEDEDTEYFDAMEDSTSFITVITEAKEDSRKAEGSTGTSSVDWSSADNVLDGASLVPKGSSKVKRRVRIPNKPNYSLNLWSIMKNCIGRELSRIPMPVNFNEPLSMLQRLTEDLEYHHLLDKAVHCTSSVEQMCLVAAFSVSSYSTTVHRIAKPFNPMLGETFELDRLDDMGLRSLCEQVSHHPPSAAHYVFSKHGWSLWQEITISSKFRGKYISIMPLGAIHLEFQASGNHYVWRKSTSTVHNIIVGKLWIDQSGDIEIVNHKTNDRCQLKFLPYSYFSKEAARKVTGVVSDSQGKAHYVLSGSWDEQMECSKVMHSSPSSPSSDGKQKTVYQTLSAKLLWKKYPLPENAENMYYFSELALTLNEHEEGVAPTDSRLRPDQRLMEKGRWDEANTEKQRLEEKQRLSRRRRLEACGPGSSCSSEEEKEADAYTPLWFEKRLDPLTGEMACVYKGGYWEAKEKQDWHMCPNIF
Outline: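 Inhibition of 20 nM [3H]-25-OHC binding to human ORP4 overexpressed in […] cell lysate, run in 96-well competitive format; […].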

[4] = tested on: OSBP levels in HCT-116 and HEK293 cells; assay: OSBP expression in cells upon 24 h compound treatment; type: cell-based, human; settings: for effect of co-administration on OSW-1-induced reduction of OSBP levels: 10,000 nM compound with 1 nM OSW-1, HEK293 and HCT116; for effect on OSBP cellular levels: OSW-1 1 nM, Taxol 10 nM, ITZ, THEV, TTP 10,000 nM, HEK293 and HCT-116
Outline: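 HCT-116 (McCoy's 5A, 10% serum, 1% penicillin-streptomycin) or HEK293 cells seeded 5×10^5 per well, 20 h at 37 °C. Compound diluted from stock in complete medium, alone or with 1 nM OSW-1 co-treatment, for 24 h; DMSO vehicle control. Lysates immunoblotted for OSBP (A-5 antibody), β-actin as loading reference. Bands averaged over independent experiments.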

HCT-116 cells = assay: Trypan Blue cell viability assay; type: cell-based; settings: for effect on cell population (cell counting after Trypan blue staining): 24 h, OSW-1 1 nM, ITZ, THEV, TTP 10,000 nM, each alone
immortalized cell lines = assay: 48 h assay for cell metabolic activity; type: cell-based; settings: at <10,000 nM concentrations, Fig. 4B, Supp. Fig. 1
HeLa cells = assay: 48 h cytotoxicity assay; type: cell-based; settings: for effect of co-administration on antiproliferative OSW-1 activity, HeLa: 48 h, compound at 10,000 nM with OSW-1
full-length GFP-OSBP = settings: read-out: KD for full-length GFP-OSBP; microscale thermophoresis; cited from earlier work
[5] = tested on: N-terminal OSBP FFAT domain with VAP-A; settings: BiMC assay; cited from earlier work
OSBP C-terminal ORD = settings: OSBP proteolyzed fragments; cited from earlier work
[6] = tested on: OSBP levels in HeLa cells; assay: OSBP levels in HeLa cells after 6 h treatment and 24 h compound-free recovery; type: cell-based, human; settings: 6 h OSW-1 (10 nM) treatment, 24 h recovery, just prior to viral infection
Outline: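 HeLa cells exposed 6 h to compound in complete medium, washed three times, then held 24 h in compound-free complete medium. OSBP read by Western blot (A-5 antibody, β-actin reference) at the time point corresponding to viral inoculation in washout antiviral runs.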

HEK293 cells = assay: 48 h cytotoxicity assay; type: cell-based; settings: read-out: growth inhibition 50% (GI50), HEK293 cells; 48 h treatment
human OSBP [7] = target: T1, human OSBP; settings: cited from earlier work
human ORP4 [8] = target: T2, human ORP4; settings: cited from earlier work
[9] = tested on: Coxsackievirus A9 (strain CoxA9–01); settings: HeLa; 1 nM OSW-1; infection 24 h after treatment ended; cited from earlier work
[10] = tested on: Echovirus 2 (strain Echo2–01); settings: HeLa; 1 nM OSW-1; infection 24 h after treatment ended; cited from earlier work
cells = settings: 6 h OSW-1 treatment of cells; cited from earlier work
OSBP = settings: in vitro; cited from earlier work

Row | SMILES | OSBP cellular localization [1] | effect of co-administration on OSW-1-induced reduction of OSBP levels [4] | effect on OSBP cellular levels [4] | effect on cell population (cell counting after Trypan blue staining) (HCT-116 cells) | antiproliferative activity (immortalized cell lines) | effect of co-administration on antiproliferative OSW-1 activity, HeLa (HeLa cells) | OSBP cellular localization on co-administration with OSW-1 [1] | further results
1 | C[C@H](CCCC(C)(C)O)[C@H]1CC[C@H]2[C@@H]3CC=C4C[C@@H](O)CC[C@]4(C)[C@H]3CC[C@]12C [25-OHC, 25-hydroxycholesterol] | strongly colocalizes OSBP with the Golgi marker in a small area |  |  |  |  |  |  | effect on OSBP levels in cells (OSBP levels in cells): does not reduce OSBP levels in cells; also recorded: do not reduce OSBP levels
2 | CCC(C)n1ncn(-c2ccc(N3CCN(c4ccc(OCC5COC(Cn6cncn6)(c6ccc(Cl)cc6Cl)O5)cc4)CC3)cc2)c1=O (stereo not drawn) [ITZ, itraconazole] | causes OSBP to adopt a more punctate pattern closely associated with the Golgi marker | partially blocks the reduction of OSBP levels | do not reduce OSBP levels | 15–20% | no antiproliferative activity | does not significantly affect the antiproliferative OSW-1 activity | produces a tight localization of OSBP with a stronger signal than OSW-1 alone | inhibition of 25-OHC binding to OSBP (human OSBP [2]): no 25-OHC inhibition binding; inhibition of 25-OHC binding to ORP4 (human ORP4 [3]): no 25-OHC inhibition binding; pKd (full-length GFP-OSBP): ~6.37; inhibition of OSBP FFAT domain interaction with VAP-A [5]: Neither ITZ (3) or TTP (5) substantially inhibited; effect on ORD lipid transfer activity (OSBP C-terminal ORD): blocked the ORD transfer activity of both sterols and PI4P
3 | COc1ccc(C(=O)O[C@H]2[C@H](O[C@@H]3[C@@H](OC(C)=O)[C@H](O[C@H]4C[C@H]5[C@@H]6CC=C7C[C@@H](O)CC[C@]7(C)[C@H]6CC[C@]5(C)[C@@]4(O)[C@H](C)C(=O)CCC(C)C)OC[C@@H]3O)OC[C@@H](O)[C@@H]2O)cc1 [OSW-1] | remaining OSBP is tightly grouped around one location |  | pronounced reduction of OSBP cellular levels | 15–20% |  |  |  | reduction of cellular OSBP levels [6]: > 90%; GI50 (HeLa cells; read-out: growth inhibition 50% (GI50), HeLa cells, 48 h treatment): 0.33 nM; GI50 (HEK293 cells): 0.22 nM; Ki, competitive inhibition of 25-OHC binding to OSBP (human OSBP [7]): low nanomolar; Ki, competitive inhibition of 25-OHC binding to ORP4 (human ORP4 [8]): low nanomolar; prophylactic antiviral protection, Cosackievirus 9a [9]: conferred significant antiviral protection; prophylactic antiviral protection, Echovirus 2 [10]: conferred significant antiviral protection; duration of repression of OSBP levels after compound treatment is stopped (OSBP levels in cells; 1 nM OSW-1 for 6 h, then compound removed): 72 h; reduction of OSBP levels in cells (OSBP levels in cells; short duration (1–6 h), non-cytotoxic dose): > 90%; cytotoxicity of 6 h treatment (cells): not cytotoxic nor anti-proliferative
4 | CC1(C)C[C@H]2[C@@H]3CC=C4C[C@@H](OC5CCCCO5)CC[C@]4(C)[C@H]3CC[C@]2(C)[C@H]1O (stereo partly drawn) [THEV] | induces OSBP localization to confined area tightly packed with the Golgi marker | partially blocks the reduction of OSBP levels | do not reduce OSBP levels | does not affect the cell population | no antiproliferative activity | does not significantly affect the antiproliferative OSW-1 activity | produces cellular localization effects with elements of both OSW-1 and THEV treatment alone | effect of co-administration with OSW-1 on cell population (Trypan blue) (HCT-116 cells; 24 h, 10,000 nM compound with 1 nM OSW-1): rescues cell population numbers
5 | C[C@@H](NC(=O)c1cccc(-c2cnc(-c3cc4ccccc4cn3)[nH]2)c1)c1ccc(F)cc1 [TTP] | induces a tight colocalization of OSBP with the Golgi marker with a perinuclear pattern close to the vehicle (DMSO) treated cell | has no effect on OSBP levels | do not reduce OSBP levels | does not affect the cell population | no antiproliferative activity | does not significantly affect the antiproliferative OSW-1 activity | low expression of OSBP with a pattern not consistent with the OSW-1 alone or TTP alone treatment | inhibition of 25-OHC binding to OSBP (human OSBP [2]): no 25-OHC inhibition binding; inhibition of 25-OHC binding to ORP4 (human ORP4 [3]): no 25-OHC inhibition binding; inhibition of OSBP cholesterol transport between vesicles (OSBP): shown to inhibit the ability of OSBP to transport cholesterol between vesicles; inhibition of OSBP FFAT domain interaction with VAP-A [5]: Neither ITZ (3) or TTP (5) substantially inhibited
6 | CC(=O)O[C@H]1C(=O)[C@@]2(C)[C@H]([C@H](OC(=O)c3ccccc3)[C@]3(O)C[C@H](OC(=O)[C@H](O)[C@@H](NC(=O)c4ccccc4)c4ccccc4)C(C)=C1C3(C)C)[C@]1(OC(C)=O)CO[C@@H]1C[C@@H]2O [Taxol] |  |  | OSBP levels are not reduced |  |  |  |  | 
7 | CC(C)=CCC/C(C)=C/Cc1c(O)cc(/C=C/c2cc(O)c3c(c2)C[C@@H]2C(C)(C)[C@H](O)[C@H](O)C[C@@]2(C)O3)cc1O [schweinfurthin A] |  |  |  |  |  |  |  | effect on OSBP levels in cells (OSBP levels in cells): do not reduce OSBP levels

From PMC10786240 (Antiviral research, 2019)
